# Measurements: BindingDB's records for doi:10.1021/np2003066 (The University of Montana, 2011)
# Biological target: Interleukin-1 beta (Homo sapiens, UniProt P01584)
# Test: Induction of IL-1 beta production in LPS-induced human THP-1 cells by ELISA
# Summary of the method: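 THP-1 cells were differentiated with PMA (1 μg/mL) for 24 h, scraped, pelleted and resuspended at 1.0 × 10^6 cells/mL. They were exposed together to test inhibitor, LPS [20 ng/mL] and TiO2 nanowires (100 μg/ml) for 24 h at 37 °C in a CO2 incubator. IL-1β released was measured by DuoSet ELISA, and IC50 was derived from the post-exposure IL-1β levels.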
# Chain of Interleukin-1 beta (P01584 117-269 limits assumed): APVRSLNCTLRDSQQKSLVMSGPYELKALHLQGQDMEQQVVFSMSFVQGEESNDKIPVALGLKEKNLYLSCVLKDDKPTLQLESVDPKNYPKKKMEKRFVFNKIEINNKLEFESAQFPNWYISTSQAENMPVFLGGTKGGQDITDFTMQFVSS
row,SMILES,IC50
1,CC(=O)N[C@@H](Cc1ccc(O)cc1)C(=O)N[C@H](C(=O)N[C@@H](C)C(=O)N[C@H](C=O)CC(=O)O)C(C)C,2 µM
2,C=C1[C@@]2(C)C[C@H]3[C@]4(C)CCC(=O)C(C)(C)[C@H]4CC[C@]3(C)[C@]1(C(=O)OC)C(=O)[C@@](C)(O)C2=O,15.5 µM
3,C=C1[C@@]2(C)C[C@H]3[C@]4(C)CC[C@@H](O)C(C)(C)[C@H]4CC[C@]3(C)[C@]1(C(=O)OC)C(=O)[C@@](C)(O)C2=O,2.7 µM
4,C=C1[C@@]2(C)C[C@@H]3[C@](C)(CC=C4C(C)(C)OC(=O)CC[C@]43C)[C@]1(C(=O)OC)C(=O)[C@@](C)(O)C2=O,3.7 µM
5,C=C1[C@@]2(C)C[C@H]3[C@]4(C)CCC(=O)OC(C)(C)[C@@H]4CC[C@]3(C)[C@]1(C(=O)OC)C(=O)[C@@](C)(O)C2=O,34.3 µM
6,C=C(C)C1=CC[C@@]2(C)[C@@H](C[C@]3(C)C(=C)[C@@]2(C(=O)OC)C(=O)[C@@](C)(O)C3=O)[C@]1(C)CCC(=O)O,37.8 µM
7,C=C1[C@@]2(C)C[C@H]3C(C)=C4CC(=O)OC(C)(C)C4=CC[C@]3(C)[C@]1(C(=O)OC)C(=O)[C@@](C)(O)C2=O [BERKELEYDIONE],4.4 µM
